# Hits are enriched below; roughly 0.7% of the tested compounds scored in any of these assays.
# Glyco luc inh: blocks N-linked glycosylation in D54 reporter cells; D54 ERlucT glycosylation luciferase reporter, 24 h; percent of 100 nM tunicamycin response; reporter increase, % at 12.5 µM; 360,000 tested, 0.23% active; AID 588692;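 active = mean luciferase reporter signal, scaled so untreated is 0 and the glycosylation-blocking control 100, at or above a set limit in every replicate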;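 note: luciferase carries N-glycosylation sites so blocking glycosylation raises the light; 0% = median of neutral control wells and 100% = median of 100 nM tunicamycin wells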
# RAD54 branch: blocks human RAD54 Holliday junction branch migration | inhibition, % at 10.4 µM | AID 602329 | FAM/BHQ fluorescence | 360,000 tested, 0.14% active;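 active = mean normalized replicate activity at least 40 and at least half of replicates scoring 40 or more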;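 note: 0% = median of neutral control wells and 100% = median of positive control wells; inhibitors cause a drop in the FAM fluorescence signal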
# Target sequence (Q92698 whole entry, looked up): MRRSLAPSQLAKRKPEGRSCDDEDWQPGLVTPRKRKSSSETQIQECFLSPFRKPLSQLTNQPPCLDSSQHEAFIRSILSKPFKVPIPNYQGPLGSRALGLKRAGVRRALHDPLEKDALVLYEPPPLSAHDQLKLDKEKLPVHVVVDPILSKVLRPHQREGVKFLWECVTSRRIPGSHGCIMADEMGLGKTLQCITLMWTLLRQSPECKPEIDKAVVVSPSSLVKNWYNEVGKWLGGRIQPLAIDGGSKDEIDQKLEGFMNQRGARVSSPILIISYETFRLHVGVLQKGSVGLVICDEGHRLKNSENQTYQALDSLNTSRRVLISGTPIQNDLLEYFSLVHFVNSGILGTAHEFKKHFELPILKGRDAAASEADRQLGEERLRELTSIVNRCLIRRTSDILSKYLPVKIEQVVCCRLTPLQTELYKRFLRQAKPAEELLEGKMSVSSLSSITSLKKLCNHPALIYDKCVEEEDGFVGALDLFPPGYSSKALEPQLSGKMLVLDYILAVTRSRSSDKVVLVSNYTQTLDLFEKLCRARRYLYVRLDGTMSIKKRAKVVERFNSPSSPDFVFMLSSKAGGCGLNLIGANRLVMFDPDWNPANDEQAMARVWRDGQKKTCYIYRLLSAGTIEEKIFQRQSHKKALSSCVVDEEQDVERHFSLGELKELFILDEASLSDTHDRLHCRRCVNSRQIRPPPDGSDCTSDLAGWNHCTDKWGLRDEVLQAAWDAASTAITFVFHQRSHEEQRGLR
# CaV13 ICDI inh: Primary screen for inhibitors of IQ motif and Ca2+-dependent inactivation inhibitor domain binding in CACNA1D, Förster resonance energy transfer in living cells, …; 340,000 tested, 0.098% active; inhibition, % at 12.3 µM; HEK cells, CFP/YFP FRET ICDI-IQ, plate reader, 10 min; percent FRET-ratio fall versus neutral wells;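 active = mean replicate inhibition of at least 30% and at least 1% of replicates passing that level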;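 note: 0% = median of the neutral control wells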
# FN deposit inh: fibronectin deposition inhibition; AH1F fibroblasts, Alexa488-fibronectin deposition fluorescence, overnight; inhibition, % at 12.6 µM; 350,000 tested, 0.086% active;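 active = mean inhibition across replicates of 30% or more, regardless of how many single replicates reach that level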;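 note: positive control wells lacked labelled fibronectin entirely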
#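 Material: AH1F fibroblasts assembling fluorescent fibronectin matrix; amount: 10000 AH1F cells/well; medium: DMEM, 2% serum; reagent: Alexa488-fibronectin, 24 nM final in well; dosing: single compound dose, delivered by pin transfer; incubation: 1 h adhesion, overnight exposure; detection: fluorescence after three HBSS washes, excitation 485 nm, emission 525 nm; measure: fibronectin deposition inhibition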
# RAD52 anneal inh: blocks human RAD52 DNA annealing; 360,000 tested, 0.46% active; P43351; AID 651710; recombinant RAD52 DNA annealing, FRET fluorescence; inhibition, % at 18.7 µM;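 active = every replicate showing at least 50% inhibition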
# * marks the source's active call; other numbers are inactive results; ? = inconclusive; · = not tested or not shown; + = active, no number; ! = not confirmed by another sample.
SMILES,Glyco luc inh,RAD54 branch,CaV13 ICDI inh,FN deposit inh,RAD52 anneal inh
COc1ccc2c3c([nH]c2c1)C(C)N(C(C)=O)CC3 (stereo not drawn),5,0,-3,9,2
O=C(Nc1ccccc1F)N1C[C@@H]2N[C@H](C1)C2c1ccc(/C=C/c2ccccc2)cc1 (stereo partly drawn),·,·,·,9,69*
O=C(C[C@@H]1CC[C@H]2[C@@H](COC[C@@H](O)CN2Cc2ccc(Oc3ccccc3)cc2)O1)Nc1nccs1,·,5,·,3,-7
O=[N+]([O-])c1ccc(CS(=O)c2ccccc2)cc1 (stereo not drawn),0,·,-6,·,0
Cc1ccc(-c2ccc(C3[C@H]4CNC[C@@H]3N4C(=O)Nc3ccccc3Cl)cc2)cc1 (stereo partly drawn),·,·,·,1,53*!
CC(C)c1cccc(-c2ccc3c(c2)S(=O)(=O)c2cccc(C(=O)NCc4ccccc4Cl)c2C3=O)c1,197*,4,·,·,·
O=C(CSc1ncnc2nc[nH]c12)c1ccc(Cl)cc1,?,-5,-3,20,-43
COc1cccc(-c2cc3nc(NCc4cccnc4)n(C)c(=O)c3s2)c1,-3,4,-16,-11,26
N=C(N)c1ccc(N)cc1,0,47,-6,-2,100*
C=Cc1ccc(Cn2c(C)c(C(=O)NCc3cccc(C)c3)sc2=O)cc1,-8,0,69*,1,-28
C[C@@H](O)C#Cc1ccc([C@@H]2[C@@H](CO)N3CCCCN(C(=O)Nc4ccccc4)C[C@H]23)cc1,·,10,·,·,2
CN(C)Cc1cc(OCc2ccccc2)cc(CN(C)C)c1O,1,4,-6,3,5
COc1ccc(S(=O)(=O)N(C)C[C@@H]2Oc3c(NC(=O)C4CCOCC4)cccc3C(=O)N([C@@H](C)CO)C[C@H]2C)cc1,·,10,·,-3,-1
CN1CCN(c2ccc(Cl)cc2NC(=O)c2cc(=O)[nH]c3ccccc23)CC1,-1,12,-5,-6,-2
O=C(c1ccc(Cl)cc1)C(CN1CCCC1)c1ccccc1 (stereo not drawn),-12,-6,12,53*,10
COc1cc2c(cc1OC)C(c1cccs1)N(C(=S)NC(C)C)CC2 (stereo not drawn),45*,·,-6,·,-22
CC1=C(n2ccnc2)CCC1=O,86*,8,-6,-5,·
OC[C@@H]1Nc2ccc(C#Cc3cccc(F)c3)cc2[C@@H]2NCC[C@H]12,·,·,·,15,45
O=C(CCCc1ccccc1)Nc1cccc(C(=O)O)c1,-5,·,-5,33*,-21
CCN1CCN(c2cc(C)c3cc(NC(=S)N4CCN(c5ccc(F)cc5)CC4)ccc3n2)CC1,-7,-5,-3,1,-7
N#Cc1c2ccc(OCC(N)=O)cc2n2ccccc12,11,1,77*,-3,0
COc1cccc(S(=O)(=O)N2C[C@@H]3N[C@H](C2)C3c2ccc(/C=C/c3ccccc3)cc2)c1 (stereo partly drawn),·,·,·,-1,58*!
Cc1ccc(S[C@@H](CCN2CC[C@H](O)CCC2=O)c2ccccc2)cc1,3,-2,33*,-6,-13
CO[C@H]1CN(C)C(=O)c2ccc(NC(=O)Nc3ccccc3)cc2OC[C@@H](C)NC[C@H]1C,·,13,·,4,-12
CCC(=O)N(C)C[C@H]1Oc2cc(C#CC3(O)CCCC3)ccc2S(=O)(=O)N([C@H](C)CO)C[C@H]1C,·,6,·,·,-1
SMILES,Glyco luc inh,RAD54 branch,CaV13 ICDI inh,FN deposit inh,RAD52 anneal inh
O=C(NCCc1ccc(Cl)cc1)C1CCC(CNc2nc(=S)[nH]c3ccccc23)CC1 (stereo not drawn),2,5,-2,-10,1
O=C(NC1CCC1)[C@@H]1[C@@H](CO)[C@@H]2Cn3c(ccc(C4=CCCC4)c3=O)[C@@H]2N1C(=O)C1CCCC1,·,0,·,-7,-28
CC(=O)C1C(=O)C=C(c2cccs2)CC1c1ccccc1 (stereo not drawn),-1,5,-22,19,-17
CO[C@H]1CN(C)C(=O)c2ccc(NC(=O)Nc3cc(Cl)cc(Cl)c3)cc2OC[C@H](C)NC[C@H]1C,·,5,·,15,54*
CO[C@H]1CN(C)C(=O)c2cc(NS(=O)(=O)c3cn(C)cn3)ccc2OC[C@@H](C)N(C)C[C@@H]1C,·,-4,·,-3,·
N#Cc1cc2[nH]c3ccccc3c2[n+](-c2ccc([N+](=O)[O-])cc2)c1N,28*,26,-18,1,15
CC1COCC(C)N1C1=C(Cl)C(=O)c2ccccc2C1=O (stereo not drawn),34*,-4,-8,-10,-30
CN(C)C(=O)c1cccc(-c2ccccc2[C@@H]2[C@@H](CO)N(C(=O)C3CCC3)[C@H]2C#N)c1,·,·,·,-15,6
O=C(C[C@@H]1C[C@H]2c3cc(NC(=O)C4CCOCC4)ccc3O[C@H]2[C@H](CO)O1)NC1CCCCC1,·,2,·,5,-16
C[C@H]1CN([C@@H](C)CO)C(=O)c2cccc(NC(=O)C3CCOCC3)c2O[C@@H]1CN(C)CC1CC1,·,-7,·,·,3
N#Cc1ccc(/C=C\c2nccc3c2[nH]c2ccccc23)cc1,-7,·,38*,-5,-56
Cc1ccc(-c2ccc3c(c2)O[C@@H](CN(C)C(=O)CN(C)C)[C@@H](C)CN([C@H](C)CO)S3(=O)=O)cc1,·,9,·,·,58*
Cc1cc(N2CCN(C)CC2)nc2ccc(NC(=S)NC3CC3)cc12,0,·,-15,2,45
C[C@@H]1CCCCO[C@@H](CN(C)Cc2ccc(C(=O)O)cc2)[C@H](C)CN([C@H](C)CO)C(=O)c2cc(NS(=O)(=O)c3cn(C)cn3)ccc2O1,·,-3,·,·,·
C[C@@H]1CN([C@@H](C)CO)C(=O)c2cc(C#CC3(O)CCCC3)cnc2O[C@@H]1CN(C)C(=O)C1CCC1,·,-5,·,·,-1
NS(=O)(=O)c1ccc(NC(=O)c2cccc3cc4ccccc4nc23)cc1,62*,·,-14,2,0
CCCNC(=O)NC[C@@H]1[C@H](c2ccc(C3=CCCC3)cc2)[C@H](CO)N1C(C)=O,·,-9,·,2,·
CO[C@H]1CN(C)C(=O)c2ccc(NC(=O)c3cnccn3)cc2OC[C@@H](C)N(CC2CC2)C[C@H]1C,·,·,·,·,-6
Cc1c2c(n3c(nc4ccccc43)c1C#N)N(CCN1CCOCC1)CC2,1,·,+,5,-29
CSc1ccc(Cn2c(C)c(C(=O)NCc3cccc(Cl)c3)sc2=O)cc1,-8,5,42*,-1,-121

# Source: PubChem
